Results: ChEMBL document CHEMBL1146476, “Structure-activity relationships of ring C-secotaxoids. 1. Acylative modifications” (J Nat Prod, 2004)

Legend:
[1] = test system: MCF7; test: Cytotoxicity against human MCF7 cells after 72 hrs by SRB assay; type: functional, cell-based; details: MCF7, 72 h
[2] = test system: MCF7; test: Cytotoxicity against human multidrug-resistant MCF7 cells after 72 hrs by SRB assay; type: functional, cell-based; details: MCF7, 72 h
Summary of the method: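 Monolayer cultures kept in RPMI-1640 with 5% FCS, 5% NuSerum IV, 20 mM HEPES, 2 mM L-glutamine at 37 °C, 5% CO2. Cells seeded at 800-1500/well and allowed to attach 15-18 h, then given 10 concentrations spanning 5 logs (DMSO stock diluted in RPMI-1640/10 mM HEPES) for 72 h. Fixed with cold TCA, stained with 0.4% SRB, OD 570 nm. Sigmoid-Emax nonlinear regression fit.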

CC(=O)O[C@@]1([C@@H]2/C(C)=C(/O)C(=O)C3=C(C)[C@@H](OC(=O)[C@H](O)[C@H](CC(C)C)NC(=O)OC(C)(C)C)C[C@@](O)([C@H]2OC(=O)c2ccccc2)C3(C)C)CO[C@@H]1CCO
IC50 [1]: 14 nM
IC50 [2]: 1640 nM

CC(=O)O[C@@]1([C@@H]2/C(C)=C(/OC(=O)OC(C)(C)C)C(=O)C3=C(C)[C@@H](OC(=O)[C@H](O)[C@H](CC(C)C)NC(=O)OC(C)(C)C)C[C@@](O)([C@H]2OC(=O)c2ccccc2)C3(C)C)CO[C@@H]1CCOC(=O)OC(C)(C)C
IC50 [1]: 51 nM
IC50 [2]: 736 nM

CC(=O)OCC[C@H]1OC[C@@]1(OC(C)=O)[C@@H]1/C(C)=C(/OC(C)=O)C(=O)C2=C(C)[C@@H](OC(=O)[C@H](O)[C@H](CC(C)C)NC(=O)OC(C)(C)C)C[C@@](O)([C@H]1OC(=O)c1ccccc1)C2(C)C
IC50 [1]: 36 nM
IC50 [2]: 956 nM

CC(=O)O[C@@]1([C@@H]2/C(C)=C(/OC(=O)[C@@H](O)[C@@H](CC(C)C)NC(=O)OC(C)(C)C)C(=O)C3=C(C)[C@@H](O)C[C@@](O)([C@H]2OC(=O)c2ccccc2)C3(C)C)CO[C@@H]1CCOC(=O)C(C)(C)C
IC50 [1]: > 3000 nM
IC50 [2]: > 3000 nM

CC(=O)O[C@@]1([C@@H]2/C(C)=C(/OC(=O)OCc3ccccc3)C(=O)C3=C(C)[C@@H](OC(=O)[C@H](O)[C@H](CC(C)C)NC(=O)OC(C)(C)C)C[C@@](O)([C@H]2OC(=O)c2ccccc2)C3(C)C)CO[C@@H]1CCO
IC50 [1]: 53 nM
IC50 [2]: 1200 nM

CC(=O)O/C1=C(\C)[C@@H]([C@]2(OC(C)=O)CO[C@@H]2CCO)[C@H](OC(=O)c2ccccc2)[C@]2(O)C[C@H](OC(=O)[C@H](O)[C@H](CC(C)C)NC(=O)OC(C)(C)C)C(C)=C(C1=O)C2(C)C
IC50 [1]: 18 nM
IC50 [2]: 1000 nM

CC(=O)O[C@H]1C(=O)[C@@]2(C)[C@H]([C@H](OC(=O)c3ccccc3)[C@]3(O)C[C@H](OC(=O)[C@H](O)[C@@H](NC(=O)c4ccccc4)c4ccccc4)C(C)=C1C3(C)C)[C@]1(OC(C)=O)CO[C@@H]1C[C@@H]2O [PACLITAXEL]
IC50 [2]: 354 nM
